From BindingDB's records for doi:10.1021/jm020820h (2002)

Columns and labels:
[1] = biological target: T1, Reverse transcriptase/RNaseH (Human immunodeficiency virus 1, UniProt Q72547); test: Effective concentration required to inhibit HIV-1 induced cytopathicity in CEM cell culture by 50%.
Method in brief: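 CEM cells at 4 × 10⁵/mL infected with HIV-1 or HIV-2 at ~100 CCID₅₀ per mL, mixed 1:1 with compound dilutions. Giant cell formation scored microscopically after 4 days. EC₅₀ is the concentration inhibiting virus-induced cytopathicity by 50%.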

[2] = biological target: T1, Reverse transcriptase/RNaseH; test: Effective concentration required to inhibit HIV-1 induced cytopathicity in MT-4 cell culture by 50%.
Method in brief: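 MT-4 cells at 3 × 10⁵/mL infected with HIV-1 or HIV-2 at ~100 CCID₅₀ per mL, mixed 1:1 with compound dilutions. Cytopathicity read by trypan blue dye exclusion after 5 days. EC₅₀ is the concentration giving 50% protection against the virus-induced loss of cell viability.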

[3] = Effective concentration required to inhibit HIV-1 induced cytopathicity in CEM cell culture by 50%.
[4] = Effective concentration required to inhibit HIV-1 induced cytopathicity in MT-4 cell culture by 50%.

Compound | EC50 [1] [µM] | EC50 [2] [µM] | EC50 [3] [µM] | EC50 [4] [µM]
COC(=O)CC=C1C(=N)C2(OS1(=O)=O)C(CO[Si](C)(C)C(C)(C)C)OC(n1cc(C)c(=O)[nH]c1=O)C2O[Si](C)(C)C(C)(C)C (configuration not stated) | 3 | 3.7 | – | –
CNC1=C(C)S(=O)(=O)OC12C(CO[Si](C)(C)C(C)(C)C)OC(n1cc(C)c(=O)n(C)c1=O)C2O[Si](C)(C)C(C)(C)C (configuration not stated) | – | – | > 100 | > 250
Cc1cn(C2OC(CO[Si](C)(C)C(C)(C)C)C3(OS(=O)(=O)C(c4ccsc4)=C3N)C2O[Si](C)(C)C(C)(C)C)c(=O)n(C)c1=O (configuration not stated) | – | – | – | 2.3
Cc1cn(C2OC(CO[Si](C)(C)C(C)(C)C)C3(OS(=O)(=O)C(c4ccccc4)=C3N)C2O[Si](C)(C)C(C)(C)C)c(=O)[nH]c1=O (configuration not stated) | – | – | 2.5 | 6.7
Cc1cn(C2OC(CO[Si](C)(C)C(C)(C)C)C3(OS(=O)(=O)C=C3N)C2O[Si](C)(C)C(C)(C)C)c(=O)n(C)c1=O (configuration not stated) | – | – | 0.04 | –
Cc1cn(C2OC(CO[Si](C)(C)C(C)(C)C)C3(OS(=O)(=O)C(I)=C3N)C2O[Si](C)(C)C(C)(C)C)c(=O)n(C)c1=O (configuration not stated) | – | – | – | 0.11
CCOC(=O)CC=C1C(=N)C2(OS1(=O)=O)C(CO[Si](C)(C)C(C)(C)C)OC(n1cc(C)c(=O)[nH]c1=O)C2O[Si](C)(C)C(C)(C)C (configuration not stated) | 3.5 | 10 | – | –
Cc1cn([C@@H]2O[C@H](CO[Si](C)(C)C(C)(C)C)[C@@]3(OS(=O)(=O)C(=CCCO)C3=N)[C@H]2O[Si](C)(C)C(C)(C)C)c(=O)[nH]c1=O [1-[(5R,6R,8R,9R)-4-amino-9-(tert-butyl-dimethyl-silanyloxy)-6-(tert-butyl-dimethyl-silanyloxymethyl)-3-(3-hydroxy-propenyl)-2,2-dioxo-1,7-dioxa-2lambda*6*-thia-spiro[4.4]non-3-en-8-yl]-5-methyl-1H-pyrimidine-2,4-dione] | – | 6.6 | – | –
Cc1cn(C2OC(CO[Si](C)(C)C(C)(C)C)C3(OS(=O)(=O)C(Br)=C3N)C2O[Si](C)(C)C(C)(C)C)c(=O)[nH]c1=O (configuration not stated) | – | – | 0.85 | 0.93
Cc1cn(C2OC(CO[Si](C)(C)C(C)(C)C)C3(OS(=O)(=O)C(c4ccccc4)=C3N)C2O[Si](C)(C)C(C)(C)C)c(=O)n(C)c1=O (configuration not stated) | – | – | – | 1.7
CC1=C(N)C2(OS1(=O)=O)C(CO[Si](C)(C)C(C)(C)C)OC(n1cc(C)c(=O)n(C)c1=O)C2O[Si](C)(C)C(C)(C)C (configuration not stated) | – | – | 2.2 | 0.25
CC=C1C(=N)C2(OS1(=O)=O)C(CO[Si](C)(C)C(C)(C)C)OC(n1cc(C)c(=O)[nH]c1=O)C2O[Si](C)(C)C(C)(C)C (configuration not stated) | 4 | 3.2 | – | –
Cc1cn(C2OC(CO[Si](C)(C)C(C)(C)C)C3(OS(=O)(=O)C(=CCCO)C3=N)C2O[Si](C)(C)C(C)(C)C)c(=O)n(C)c1=O (configuration not stated) | 2.8 | 5.9 | – | –
COC(=O)CC=C1C(=N)C2(OS1(=O)=O)C(CO[Si](C)(C)C(C)(C)C)OC(n1cc(C)c(=O)n(C)c1=O)C2O[Si](C)(C)C(C)(C)C (configuration not stated) | 0.98 | 2.9 | – | –
CC=C1C(=N)C2(OS1(=O)=O)C(CO)OC(n1cc(C)c(=O)[nH]c1=O)C2O[Si](C)(C)C(C)(C)C (configuration not stated) | 15 | 23 | – | –
Cc1cn([C@@H]2O[C@H](CO[Si](C)(C)C(C)(C)C)[C@@]3(OS(=O)(=O)C(I)=C3N)[C@H]2O[Si](C)(C)C(C)(C)C)c(=O)[nH]c1=O [1-[(5R,6R,8R,9R)-4-amino-9-(tert-butyl-dimethyl-silanyloxy)-6-(tert-butyl-dimethyl-silanyloxymethyl)-3-iodo-2,2-dioxo-1,7-dioxa-2lambda*6*-thia-spiro[4.4]non-3-en-8-yl]-5-methyl-1H-pyrimidine-2,4-dione] | – | – | 0.06 | 0.12
